Consider 1 compound from ChEMBL document CHEMBL4619773, “Chemoreactive-Inspired Discovery of Influenza A Virus Dual Inhibitor to Block Hemagglutinin-Mediated Adsorption and Membrane Fusion” (J Med Chem, 2020).

A short description of data set [1]: Cytotoxicity in dog MDCK cells assessed as reduction in cell viability incubated for 48 hrs by crystal violet staining based assay. Also noted: species or system Canis lupus familiaris.
The subject of data set [2] is Influenza A virus. Kind of data set: Antiviral activity against Influenza A virus (A/Puerto Rico/8/1934(H1N1)) infected in Kunming mouse assessed as mouse survival at 40 ug/day dosed intranasally starting 4 hrs after viral challenge and continued for 7 days and measured on day 14 by plaque assay. In kind it is functional. The procedure, abridged:
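Groups of 10 female Kunming mice were infected intranasally with PR8 (1000 PFU/mouse) on day 0 and dosed once daily for seven days. Weight and clinical signs were recorded daily. Mice losing more than 25% of pre-infection weight were scored dead and euthanized; survivors were killed on day 14.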

A short description of data set [3]: Tmax in mouse at 5 mg/kg, po administered as single dose. In kind it is ADME, organism-based. Particulars: in vivo. The procedure, abridged:
(§1)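 Male Kunming mice (20–25 g) and male SD rats (180–220 g) were fasted 12 h before dosing. Compound was suspended in 0.5% CMC-Na and given by gavage (5 mg/kg mice, 3.5 mg/kg rats), or dissolved in PEG400 and given iv via tail vein (0.5 mg/kg mice, 0.35 mg/kg rats). Plasma was sampled from 5 min to 24 h and analysed by LC-MS/MS (n=3). F = AUCoral/AUCiv.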

Data set [4] can be described thus: Oral bioavailability in mouse at 5 mg/kg administered as single dose. In kind it is ADME, organism-based. Particulars: in vivo. The method in brief:
as §1

Data set [5] is described as follows: Cumulative drug excretion in mouse urine at 5 mg/kg, po administered as single dose measured after 72 hrs. It is filed as ADME, organism-based. Particulars: read-out: Drug excretion. The procedure, abridged: (§2)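 Single oral (gavage, 0.5% CMC-Na) or iv (tail vein, PEG400) dosing was given to male Kunming mice or Sprague Dawley rats held in metabolic cages. Urine and feces were collected at intervals to 72 h. Feces were dried, ground and homogenized in water (1:9 w/v). Samples were precipitated with acetonitrile containing internal standard and analysed by LC-MS/MS.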

Data set [6] in a line: Metabolic stability in mouse liver microsomes at 2 uM after 60 mins. It is filed as ADME, Microsome. Particulars: read-out: Stability. The procedure, abridged:
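Mouse, rat or human liver microsomes (final 0.5 mg/mL protein) were preincubated with an NADPH-regenerating system in 50 mM Tris-HCl pH 7.4 at 37 °C for 5 min. Compound was added at 2 µM final and incubated at 37 °C; NADPH-free incubations served as controls. Reactions were quenched with acetonitrile plus internal standard at 60 min. Percent remaining was measured by LC-MS/MS (n=3).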
(Liver microsomes are a subcellular fraction often used to study metabolism.)

A short description of data set [7]: AUC (0 to t) in rat at 3.5 mg/kg , po administered as single dose. Particulars: in vivo. In kind it is ADME, organism-based. The method in brief:
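Male Kunming mice (20-25 g) and male Sprague Dawley rats (180-220 g) were fasted 12 h before dosing. Oral dosing was by gavage as a suspension in 0.5% sodium carboxymethyl cellulose; iv dosing was via tail vein in PEG400. Serial plasma samples were taken to 24 h, protein-precipitated with acetonitrile plus N-CH3 internal standard, and quantified by LC-MS/MS (n=3). Bioavailability = AUCoral/AUCiv.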

Data set [8] can be described thus: Oral bioavailability in rat at 3.5 mg/kg administered as single dose. In kind it is ADME, organism-based. Particulars: in vivo. The procedure, abridged: as §1
The nature of data set [9]: Cumulative drug excretion in rat urine at 3.5 mg/kg, po administered as single dose measured after 72 hrs. In kind it is ADME, organism-based. The following applies: read-out: Drug excretion. The procedure, abridged: as §2
Data set [10] is described as follows: Cumulative drug excretion in rat urine at 0.35mg/kg, iv administered as single dose measured after 72 hrs. Particulars: read-out: Drug excretion. In kind it is ADME, organism-based. The procedure, abridged:
as §2

The nature of data set [11]: Cumulative drug excretion in rat feces at 0.35mg/kg, iv administered as single dose measured after 72 hrs. In kind it is ADME, organism-based. Particulars: faeces, read-out: Drug excretion. The method in brief: as §2
For data set [12], the system named is Influenza A virus. Kind of data set: Antiviral activity against Influenza A virus (A/Puerto Rico/8/1934(H1N1)) infected in Kunming mouse assessed as decrease in lung IL6 level at 20 to 40 ug/day dosed intranasally starting 4 hrs after viral challenge and continued for 4 days by ELISA. In kind it is functional, organism-based. The method in brief:
(§3)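 Four-week-old female Kunming mice received PR8 intranasally (500 PFU/mouse in 40 µL PBS) and were then dosed once daily orally or intranasally. Lungs were collected on day 4, and TNF-α and IL-6 in lung tissue were measured by ELISA.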

In data set [13] the test system is Influenza A virus. Kind of data set: Antiviral activity against Influenza A virus (A/Puerto Rico/8/1934(H1N1)) infected in Kunming mouse assessed as decrease in lung TNFalpha level at 5 to 10 mg/kg/day, po starting 4 hrs after viral challenge and continued for 4 days by ELISA. In kind it is functional, organism-based. The method in brief: as §3
(In general: An ELISA detects its analyte on a solid surface through an enzyme-linked reagent.)

A short description of data set [14]: Toxicity in Kunming mouse assessed as effect on creatine kinase level at 5 to 10 mg/kg/day, po for 7 days. In kind it is organism-based. Particulars: in vivo, 168 h. The procedure, abridged: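 Male Kunming mice (20–25 g) received compound orally at 5 or 10 mg/kg/day, suspended in 0.5% sodium carboxymethyl cellulose, once daily for 7 days; controls received vehicle. Serum was collected under isoflurane 24 h after the last dose. AST, ALT, CR, BUN, LDH, CK and CK-MB were measured with commercial kits.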

Data set [15] has as its system Influenza A virus. Kind of data set: Antiviral activity against luciferase tagged Influenza A virus H5N1 pseudovirus infected in MDCK cells assessed as reduction in virus infection incubated for 48 hrs by luciferase reporter gene assay. In kind it is functional, organism-based. The method in brief: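 MDCK cells infected with luciferase-expressing H5N1 HA/NA pseudotyped HIV-based virus were treated with compound under four different treatment regimens. Infection was quantified by firefly luciferase glow assay.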

Data set [16] addresses Hemagglutinin (Influenza A virus (A/Puerto Rico/8/1934(H1N1)), UniProt P03452). Kind of data set: Binding affinity to Influenza A virus (A/California/04/2009(H1N1)) Hemagglutinin at 1.5625 to 50 uM by SPR assay. The procedure, abridged: (§4)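 HA protein was immobilized on CM5 chips. Compound (50, […], 12.5, 6.25, 3.125, 1.5625 µM) was injected for 2 min, followed by a 10-min PBST wash and regeneration with 2 mM NaOH for 30 s. Runs were at 25 °C with 2 µl/s flow, using a blank HA-free reference channel. KD was obtained from kinetic fitting.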
On the technique in general: In SPR one partner is held on a chip, and binding of the other changes the refractive index at the surface.

Data set [17] in a line: Binding affinity to Influenza A virus (A/Aichi/2/1968(H3N2)) Hemagglutinin at 1.5625 to 50 uM by SPR assay. The method in brief:
as §4

The subject of data set [18] is Influenza A virus. Kind of data set: Antiviral activity against wild type Influenza A virus (A/Puerto Rico/8/1934(H1N1)) pseudovirus infected in 293FT cells incubated for 48 hrs by inverted fluorescence microscopy. In kind it is functional, organism-based. The method in brief:
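GFP-reporter lentiviral pseudoviruses bearing PR8 wild-type or mutant (T30N/E233D/T359A or T359A) HA plus NA were produced in 293FT cells. Pseudovirus was pretreated with 50 µg/ml compound for 1 h at 37 °C before infection. GFP-positive cells were counted by fluorescence microscopy at 48 h p.i.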

Data set [19] deals with Influenza A virus. The data set is described as follows: Antiviral activity against Influenza A virus (A/Puerto Rico/8/1934(H1N1)) infected in human A549 cells assessed as reduction in endocytosis and nuclear import of viral RNP by measuring green fluorescence of NP protein in both cytoplasm and nucleus at 25 ug/ml during early infection stage (0 to 2 hrs post infection) by indirect immunofluorescence assay. It is filed as functional, organism-based. The procedure, abridged: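 PR8 virus was pretreated with or without 25 µg/ml compound for 1 h at 37 °C before infection. After adsorption, compound- or DMSO-containing medium was added. At 2 h p.i. cells were fixed (4% PFA), permeabilized (0.5% Triton X-100) and blocked (2% BSA). They were stained with anti-NP antibody, FITC secondary antibody and DAPI, then imaged by confocal microscopy.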

Converted amounts (≈) assume the structure as drawn. The source made the active and inactive calls. The rule behind the calls is not given here.

Chain of Hemagglutinin (Influenza A virus (A/Puerto Rico/8/1934(H1N1)), UniProt P03452) (P03452 whole entry): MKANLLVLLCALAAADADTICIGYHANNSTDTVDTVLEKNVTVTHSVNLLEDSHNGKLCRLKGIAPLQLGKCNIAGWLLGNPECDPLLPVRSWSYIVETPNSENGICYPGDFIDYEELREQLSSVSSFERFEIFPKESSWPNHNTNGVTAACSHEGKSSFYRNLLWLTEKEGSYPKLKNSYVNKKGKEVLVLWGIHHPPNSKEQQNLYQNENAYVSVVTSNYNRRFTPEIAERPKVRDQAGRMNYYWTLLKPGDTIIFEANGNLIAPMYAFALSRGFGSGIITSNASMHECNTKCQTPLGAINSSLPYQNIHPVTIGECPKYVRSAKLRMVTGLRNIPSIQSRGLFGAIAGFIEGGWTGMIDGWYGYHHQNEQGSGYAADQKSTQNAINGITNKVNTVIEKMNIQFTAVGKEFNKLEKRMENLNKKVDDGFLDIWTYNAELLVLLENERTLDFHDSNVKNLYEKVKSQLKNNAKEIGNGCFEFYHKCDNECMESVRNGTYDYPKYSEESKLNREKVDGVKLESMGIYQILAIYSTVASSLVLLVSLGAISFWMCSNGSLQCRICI

Usually CC50 stands for the concentration at which the toxic effect on the cells reaches its halfway point. Usually Tmax stands for the time at which the peak concentration occurs. In general, bioavailability refers to the share of a dose that reaches the circulation, judged against a reference dose that is usually intravenous. The low end stands for poor availability, the high end for good availability. One may read the AUC(0-t) as the area under the concentration-time curve up to a stated or last time point. The low end stands for low exposure, the high end for high exposure. As usually defined, the Kd is the constant that tells how readily two partners part at equilibrium. One may read the IC50 as the concentration that gives 50% inhibition. Read a high IC50 as weaker potency in that assay. As for `CC(=O)c1cc(C)c(O)c(Cc2[nH]c3ccccc3c2Cc2c(O)c(C)cc(C(C)=O)c2O)c1O`, in data set [1], the CC50 at 48 h turned out to be 1470 µM. The Survival with Influenza A virus [2] is 100%. Further, in data set [3], the Tmax was 4 h. The bioavailability in data set [4] was 5.7%; in data set [8] it was 1.4%. For the same compound, the dose excreted at 72 h in data set [5] stood at 0.03%; in data set [9] it was 0.004%; in data set [10], 0.006%; in data set [11], 7.2%. Also, in [6], the remaining at 1 h, 2 µM stood at 0.8%. Also, the AUC(0-t) in [7] was determined as 1360 ng·h/mL. Besides, the outcome in the data set on Influenza A virus [12], in the data set on Influenza A virus [13] and in the data set on Influenza A virus [19] was Active. The results for the Activity result (in [14]; in the data set on Influenza A virus [15]) were “Non-Toxic” and “Dose-dependent effect”, respectively. Also, the Kd in [16] turned out to be 6.9 µM; in data set [17], 7.3 µM. Moreover, the IC50 in the data set on Influenza A virus [18] was 6 µg/mL (≈ 12.7 µM).
